Source: PubChem BioAssay (several laboratories)
Pemphigus Ab inh – blocks pemphigus antibody binding to human desmoglein-3 | DSG3-coupled beads, scFv-anti-DSG3-GFP binding, flow cytometry; stronger effect = lower value | binding (percent of control), % at 10 µM | actives 0.48% (n = 310,000) | AID 588358;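 active means binding more than 3 SD below its plate's average and above zero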;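 further: hits lower antibody fragment binding to DSG3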
T cell HTS – T cell immune modulators affecting CD8 T cell-vesicle binding. 2C CD8+ T cell-vesicle binding, flow cytometry; stronger effect = lower value. response (vesicle binding), % at 7 µM. actives 0.068% (n = 330,000). AID 2052;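 active means response, share of CD8 T cells binding vesicles, and their 90th percentile fluorescence all below set limits, cut at about 80% in these data, passing the limit was not always enough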;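 further: values below 100% mean blocked vesicle binding to the CD8+ T cells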
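Assay system – 2C mouse CD8+ T cells · Also added – QL9-loaded Drosophila micro-vesicles · Timing – Cell–vesicle co-incubation 1.5 h at 37 °C, staining 20 min on ice · Signal – flow cytometry of vesicle-bound cells · Measure – percent CD8+ FL2 mean versus row control · Controls – Peptide-free naked vesicles (low) and QL9 vesicles with 0.7% DMSO vehicle (high)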
CHT inh – inhibits the human high affinity choline transporter. actives 0.86% (n = 310,000). CHT-expressing cells, membrane potential dye, choline response; stronger effect = lower value. B-score at 10 µM;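 active means B-score over 3 SD under the library average, and starting fluorescence ratio not unusually high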;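 further: choline stimulus applied at its EC90 after an EC20 pre-addition; B-score computed on integrated fluorescence ratio after choline addition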
CHT PAM – allosteric activators of human choline transporter CHT | actives 0.49% (n = 310,000) | CHT-expressing cells, membrane potential dye, choline EC20; stronger effect = higher value; LV-AA mutant CHT in HEK293 cells | Q9GZV3 | B-score at 10 µM;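 active means initial fluorescence not abnormally high and integrated response B-score, plate-corrected, over 3 SD above library mean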
GPR7 antagonist – antagonists of human GPR7 (neuropeptides B/W receptor 1); P48145; GPR7-expressing cells, fluorescence antagonist assay; inhibition, % at 4.4 µM; actives 1.1% (n = 290,000); in the data active means inhibition above about 16%, passing the limit was not always enough;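 further: cells stimulated with the agonist NPW; 0% = agonist with vehicle and 100% = vehicle without agonist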
pCIP destab – p/CIP protein destabilization | F442A p/CIP-EGFP cells, EGFP fluorescence, 16 h | decrease of EGFP signal, % at 10 µM | actives 0.01% (n = 290,000) | AID 1984;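 active means EGFP signal decrease of at least 30% at 10 µM or well 3 SD below plate mean, unless failing retest; inactive means the rest, including hits failing retest or dose response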
CHT block conf – human CHT inhibition, confirmatory screen; shares compounds with CHT inh; CHT-expressing cells, choline membrane potential dye; LV-to-AA substituted CHT, HEK293 cells; CHT activity remaining % of control (stronger effect = lower value), % at 10 µM; actives 70% (n = 2,400); AID 493221;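 active means choline transporter activity left, mean of duplicates at 10 µM, below buffer-only control mean minus 3 SD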;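 further: depolarization triggered by choline at its EC90 following an EC20 pre-addition; 0% = hemicholinium-3 full block and 100% = buffer-only control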
HEK293 CHT ctr – CHT inhibitor counter-screen hit in parental HEK293 cells; shares compounds with CHT inh; membrane potential dye, choline response; active = decrease or increase beyond buffer ±3SD; membrane potential ratio readout (active if shifted either direction beyond buffer ±3SD; no single direction) at 10 µM; actives 4% (n = 2,400);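 further: parental cells lack the transporter so any hit is non-specific; ratio is peak minus trough fluorescence over baseline after EC90 choline challenge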
The depositor's hits bear a star; i = inactive; ? = inconclusive; . = not tested or not shown. A selection: hits, their analogues and other compounds. The true share with any hit is near 2.3%.

SMILES	Pemphigus Ab inh	T cell HTS	CHT inh	CHT PAM	GPR7 antagonist	pCIP destab	CHT block conf	HEK293 CHT ctr
O=C(C1CCCN(c2ncnc3c2nc2n3CCCCC2)C1)N1CCCCC1 (centres undefined)	94	86	i	i	-21	-15	.	.
c1ccc(OCCCc2nc(-c3ccncc3)no2)cc1	99	373	i	i	-9	0	59%*	-8.4*
Cc1cn([C@H]2C[C@H](O)[C@@H](CNCc3cccn3-c3nccs3)O2)c(=O)[nH]c1=O	99	.	.	.	.	.	.	.
Cc1ccc2nc(C)c3c(c2c1)COC3	102	170	i	i	0	1	.	.
O=C(c1cc(COc2ccc(F)cc2Cl)on1)N1CCC(c2ccncc2)CC1	111	172	-6.5*	i	10	-10	56%*	i
CC(C)c1ccc(S(=O)(=O)N2CCC(C(=O)NCC3(N(C)C)CCCCC3)CC2)cc1	.	359	-6.1*	i	-9	-6	22%*	i
COCc1ccc(C(=O)N2CCCCC2C(=O)Nc2ccc(-n3nc(C)cc3C)cc2)o1 (centres undefined)	116	276	i	i	-15	-17	.	.
CC(C)(C)OC(=O)N(CCc1ccccc1)Cc1cccc(OCc2cccc(NC(=O)C3CCCC3)c2)c1	98	.	.	.	.	.	.	.
COc1ccc(C(NC(=O)CN2C(=O)NC3(CCc4ccccc43)C2=O)c2ccc(OC)cc2)cc1 (centres undefined)	95	.	.	.	.	.	.	.
CC(C)NC(=O)Nc1ccc2c(c1)C(=O)N([C@H](C)CO)C[C@H](C)[C@@H](CN(C)C(=O)NC(C)C)O2	99	.	.	.	.	.	.	.
O=C(C[n+]1cc(-c2ccccc2)n2c1CCCCC2)c1ccc(Cl)cc1	95	418	i	i	8	4	.	.
N=C(N)SCc1ncccc1O	95	453	i	i	-14	-12	.	.
C=CCNc1nc(SCC=C)nc2ccsc12	101	98	-8.4*	i	-9	-4	25%*	i
O=c1cc(CN2CCN(c3ccccc3O)CC2)nc2sccn12	100	324	-8.8*	i	4	-2	42%*	i
Cc1ccccc1OC(C)C(=O)Nc1ccc(S(=O)(=O)Nc2nccs2)cc1 (centres undefined)	.	319	-7.2*	i	-14	28	47%*	i
NS(=O)(=O)c1ccc(NC(=O)Nc2ccc(S(N)(=O)=O)cc2)cc1	97	323	-13*	i	0	4	i	i
COc1cccc(NC(=O)c2ccc3c(c2)CCCC3)c1	96	376	i	i	-8	-18	.	.
CC(C)N1CCc2c(sc(NC(=O)c3ccc(S(=O)(=O)N4CCOCC4)cc3)c2C(N)=O)C1	107	297	i	i	-13	-16	.	.
CCC(=O)Nc1cc(Cl)ccc1N1CCN(C(=O)CC)CC1	.	154	-8.1*	i	-7	9	67%*	i
CCN1CCN(c2cc(C)c3cc(NC(=S)NCCCN4CCc5ccccc5C4)ccc3n2)CC1	97	318	-5.4*	i	2	-4	31%*	2.8*
CC(C)(C)CC(C)(C)NC(=S)Nc1ccc2nc(-c3ccccn3)c(-c3ccccn3)nc2c1	151	269	-8.4*	i	-8	-12	45%*	i
Cc1noc(C)c1NC(=O)N(C)C[C@@H]1Oc2c(NC(=O)c3ccncc3)cccc2C(=O)N([C@H](C)CO)C[C@@H]1C	101	204	.	.	.	.	.	.
O=C1NC[C@H](Cc2ccccc2)N(CC2CCN(CCc3ccc(-c4ccccc4)cc3)CC2)C1=O	104	.	.	.	.	.	.	.
O=C(Nc1ccc(S(=O)(=O)NCC2CCCO2)cc1)c1ccc(Cl)cc1[N+](=O)[O-] (centres undefined)	99	51	-16*	i	7	-18	0.4%*	i
COc1cccc(C2=NOC(C(=O)NCc3ccc(F)cc3)C2)c1 (centres undefined)	105	278	-5.1*	i	12	1	66%*	i
SMILES	Pemphigus Ab inh	T cell HTS	CHT inh	CHT PAM	GPR7 antagonist	pCIP destab	CHT block conf	HEK293 CHT ctr
CCN(CC)CCCNC(=O)c1cn(CC)c2ccc(S(=O)(=O)N(C)C3CCCCC3)cc2c1=O	112	273	-5.7*	i	-14	7	61%*	i
CC(=O)Nc1ccc(S(=O)(=O)NCC2CCCO2)cc1 (centres undefined)	104	670	i	i	.	.	.	.
Cc1ccc(S(=O)(=O)NNC(=O)c2sc3nc(C)cc(C)c3c2-n2cccc2)cc1	106	491	-5*	i	-16	-16	i	i
Cc1ccnc(SCc2cc(=O)c(OC(=O)c3ccco3)co2)n1	94	172	-5.8*	i	7	2	61%*	i
CCOC(=O)c1sc(=S)n(CC)c1NC(=O)C1CC1	.	569	-6.1*	i	13	-11	71%*	i
O=C(Cn1ncc2c3ccccc3n(Cc3ccccc3)c2c1=O)NCCCN1CCCC1	105	253	-9*	i	-10	-7	25%*	i
O=c1[nH]cc(N=Cc2cc(Cl)cc(Cl)c2O)c(=O)[nH]1	119	183	-13*	i	4	4	51%*	i
O=C(Nc1ccc(S(=O)(=O)N2CCOCC2)cc1)c1ccc([N+](=O)[O-])cc1Cl	97	285	-7.4*	i	9	-5	31%*	i
N#CC(C#N)=C(Nc1ccc(F)cc1)SCc1cccc(F)c1	104	0	-5.8*	i	3	-22	65%*	i
O=[N+]([O-])c1ccc(Nc2ccccc2)c2nonc12	104	146	-6*	i	4	1	47%*	i
COc1ccccc1N1CCN(S(=O)(=O)CCNC(=O)C(C)Oc2ccccc2)CC1 (centres undefined)	107	.	.	.	.	.	.	.
Cc1cccc(OCCCn2c(CCNC(=O)C(C)C)nc3ccccc32)c1	107	195	-5.1*	i	-5	0	i	i
COc1ccc(S(=O)(=O)N2CCOCC2)cc1C(=O)N(C)CCOc1ccc(Cl)cc1	110	172	.	.	.	.	.	.
CC(C)(C)C(=O)Nc1scc(-c2ccc(-c3ccccc3)cc2)c1C(=O)O	?	166	-7.5*	i	-12	-10	37%*	i
CCOc1ccc(C2NC(=O)c3sc(=S)n(-c4ccccc4)c3N2)cc1 (centres undefined)	98	376	-4.9*	i	-6	16	i	i
O=C(NCC(c1ccco1)N1CCN(c2ccccc2)CC1)C1CCCCC1 (centres undefined)	102	.	.	.	.	.	.	.
CSC1=C(C#N)C(c2ccncc2)C(C(=O)Nc2ccccc2)=C(C)N1 (centres undefined)	111	279	-5*	i	-17	0	51%*	i
